Source: the M2OR odorant receptor database

Columns and labels:
Details in all cases: stereoisomer not certain
OR4P4 (Homo sapiens) = OR4P4 (Homo sapiens) (UniProt Q8NGL7)
Outline: (§1)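 Values were gathered from published papers (main text and supplementary material), with extra details requested from the original authors when needed, and checked for typos and inconsistencies. Each receptor–molecule pair is called responsive (active) if the original authors judged the measured signal statistically different from baseline, and non-responsive (inactive) otherwise. Assay methods varied by source, often transient mammalian cell-line luciferase assays. Recorded details include cell line, G-protein, co-transfected protein and tags.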

OR4Q3 (Homo sapiens) = target: T1, OR4Q3 (Homo sapiens) (UniProt Q8NH05)
T1 sequence (whole entry): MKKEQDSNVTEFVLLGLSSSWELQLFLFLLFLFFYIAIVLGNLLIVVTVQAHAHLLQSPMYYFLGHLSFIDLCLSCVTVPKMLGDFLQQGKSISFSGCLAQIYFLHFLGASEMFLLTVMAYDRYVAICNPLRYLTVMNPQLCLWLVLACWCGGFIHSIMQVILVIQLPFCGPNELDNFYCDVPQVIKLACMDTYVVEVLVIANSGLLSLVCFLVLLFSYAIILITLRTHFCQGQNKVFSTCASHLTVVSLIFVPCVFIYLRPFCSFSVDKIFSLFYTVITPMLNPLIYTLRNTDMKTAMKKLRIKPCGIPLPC
Outline: as §1

OR4Q3 T135A = test system: OR4Q3 T135A
Chain of OR4Q3 T135A (as listed by the source, stated change not applied): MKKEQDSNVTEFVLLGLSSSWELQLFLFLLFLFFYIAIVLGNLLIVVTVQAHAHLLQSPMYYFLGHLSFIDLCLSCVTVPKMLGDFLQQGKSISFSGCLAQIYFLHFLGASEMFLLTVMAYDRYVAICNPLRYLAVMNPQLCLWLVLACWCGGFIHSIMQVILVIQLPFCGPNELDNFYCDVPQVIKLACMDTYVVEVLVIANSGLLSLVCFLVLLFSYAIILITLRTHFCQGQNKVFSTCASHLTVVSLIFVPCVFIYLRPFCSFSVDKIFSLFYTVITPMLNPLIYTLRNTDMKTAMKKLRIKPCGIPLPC
Outline: as §1

OR4S1 (Homo sapiens) = OR4S1 (Homo sapiens) (UniProt Q8NGB4)
Chain of OR4S1 (Homo sapiens) (Q8NGB4 whole entry): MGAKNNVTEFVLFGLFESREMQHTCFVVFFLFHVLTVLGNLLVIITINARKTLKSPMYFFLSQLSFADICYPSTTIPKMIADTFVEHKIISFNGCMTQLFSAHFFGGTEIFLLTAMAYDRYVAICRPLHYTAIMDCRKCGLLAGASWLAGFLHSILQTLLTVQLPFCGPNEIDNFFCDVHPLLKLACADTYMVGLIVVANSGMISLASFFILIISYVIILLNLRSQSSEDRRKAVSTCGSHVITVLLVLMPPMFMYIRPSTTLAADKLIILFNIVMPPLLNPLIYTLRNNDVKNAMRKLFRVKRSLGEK
Outline: as §1

OR4S2 (Homo sapiens) = OR4S2 (Homo sapiens) (UniProt Q8NH73)
Chain of OR4S2 (Homo sapiens) (Q8NH73 whole entry): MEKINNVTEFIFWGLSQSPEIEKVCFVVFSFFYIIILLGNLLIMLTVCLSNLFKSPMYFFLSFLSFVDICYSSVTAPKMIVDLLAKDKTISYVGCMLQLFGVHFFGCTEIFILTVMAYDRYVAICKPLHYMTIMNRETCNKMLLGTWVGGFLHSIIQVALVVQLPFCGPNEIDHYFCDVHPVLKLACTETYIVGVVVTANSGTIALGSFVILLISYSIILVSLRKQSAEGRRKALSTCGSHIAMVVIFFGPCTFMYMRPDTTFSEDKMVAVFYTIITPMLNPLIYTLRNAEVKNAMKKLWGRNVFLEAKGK
Outline: as §1

OR4X1 (Homo sapiens) = OR4X1 (Homo sapiens) (UniProt Q8NH49)
Chain of OR4X1 (Homo sapiens) (Q8NH49 whole entry): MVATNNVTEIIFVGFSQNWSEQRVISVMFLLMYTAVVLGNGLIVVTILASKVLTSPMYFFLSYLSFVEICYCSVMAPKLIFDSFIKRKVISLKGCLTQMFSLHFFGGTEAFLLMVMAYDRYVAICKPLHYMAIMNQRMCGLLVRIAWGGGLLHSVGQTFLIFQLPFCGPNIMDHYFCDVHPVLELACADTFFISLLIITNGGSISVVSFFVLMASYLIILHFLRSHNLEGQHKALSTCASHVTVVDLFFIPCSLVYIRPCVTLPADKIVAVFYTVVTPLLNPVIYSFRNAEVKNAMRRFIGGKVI
Outline: as §1

OR4X2 (Homo sapiens) = OR4X2 (Homo sapiens) (UniProt Q8NGF9)
Chain of OR4X2 (Homo sapiens) (Q8NGF9 whole entry): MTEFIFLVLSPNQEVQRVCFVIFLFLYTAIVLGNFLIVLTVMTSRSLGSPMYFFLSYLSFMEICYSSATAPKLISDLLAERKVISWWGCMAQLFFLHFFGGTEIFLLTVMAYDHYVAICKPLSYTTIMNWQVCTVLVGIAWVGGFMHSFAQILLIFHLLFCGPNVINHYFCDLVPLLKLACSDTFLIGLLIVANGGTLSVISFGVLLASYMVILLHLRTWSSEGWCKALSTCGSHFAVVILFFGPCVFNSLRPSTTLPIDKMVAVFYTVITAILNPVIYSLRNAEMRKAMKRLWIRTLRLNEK
Outline: as §1

OR51A2 (Homo sapiens) = OR51A2 (Homo sapiens) (UniProt Q8NGJ7)
Chain of OR51A2 (Homo sapiens) (Q8NGJ7 whole entry): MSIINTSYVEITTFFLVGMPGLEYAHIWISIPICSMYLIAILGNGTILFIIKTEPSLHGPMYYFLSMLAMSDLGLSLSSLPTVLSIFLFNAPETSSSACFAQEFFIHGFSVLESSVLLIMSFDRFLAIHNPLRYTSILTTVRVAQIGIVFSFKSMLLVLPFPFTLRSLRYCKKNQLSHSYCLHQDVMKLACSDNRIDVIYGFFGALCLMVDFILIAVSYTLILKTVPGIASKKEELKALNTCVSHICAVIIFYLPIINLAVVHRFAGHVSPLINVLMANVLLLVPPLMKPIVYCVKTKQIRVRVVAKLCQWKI
Outline: as §1

OR4Q3 = test system: OR4Q3
Chain of OR4Q3 (as listed by the source): as the sequence (as listed by the source, stated change not applied) above, with A135T, F238L counted along it
Outline: as §1

OR4Q2 (Homo sapiens) = OR4Q2 (Homo sapiens) (UniProt P0C623)
Chain of OR4Q2 (Homo sapiens) (P0C623 as listed by the source): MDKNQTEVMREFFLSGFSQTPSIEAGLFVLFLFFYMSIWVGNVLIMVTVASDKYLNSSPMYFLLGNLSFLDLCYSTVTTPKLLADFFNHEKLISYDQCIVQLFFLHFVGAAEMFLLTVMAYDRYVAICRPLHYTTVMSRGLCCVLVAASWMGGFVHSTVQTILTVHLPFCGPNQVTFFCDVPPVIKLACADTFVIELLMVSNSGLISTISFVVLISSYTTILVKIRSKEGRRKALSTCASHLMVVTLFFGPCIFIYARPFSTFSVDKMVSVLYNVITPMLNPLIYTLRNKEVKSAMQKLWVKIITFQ
Outline: as §1

Measured: odorant receptor agonist call

Chain of OR4P4 (Homo sapiens) (Q8NGL7 whole entry): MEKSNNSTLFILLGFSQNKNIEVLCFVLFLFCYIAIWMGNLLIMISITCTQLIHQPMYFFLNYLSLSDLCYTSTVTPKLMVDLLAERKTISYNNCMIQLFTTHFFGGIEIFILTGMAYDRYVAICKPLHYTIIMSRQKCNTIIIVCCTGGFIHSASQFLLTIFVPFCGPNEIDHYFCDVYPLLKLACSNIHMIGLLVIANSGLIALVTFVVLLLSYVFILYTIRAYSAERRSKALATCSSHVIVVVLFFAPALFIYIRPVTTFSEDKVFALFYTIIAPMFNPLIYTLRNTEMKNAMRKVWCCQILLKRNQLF

C=CCOC(=O)Cc1ccccc1
inactive: OR4P4 (Homo sapiens) | OR4Q3 (Homo sapiens) | OR4Q3 T135A | OR4S1 (Homo sapiens) | OR4S2 (Homo sapiens) | OR4X1 (Homo sapiens) | OR4X2 (Homo sapiens) | OR51A2 (Homo sapiens)

CCCCOC(=O)c1ccccc1N
inactive: OR4Q3
active: OR4Q3 (Homo sapiens)

Cc1c([N+](=O)[O-])c(C)c([N+](=O)[O-])c(C(C)(C)C)c1[N+](=O)[O-]
inactive: OR4P4 (Homo sapiens) | OR4Q2 (Homo sapiens) | OR4Q3 (Homo sapiens) | OR4S1 (Homo sapiens) | OR4S2 (Homo sapiens) | OR4X1 (Homo sapiens) | OR4X2 (Homo sapiens) | OR51A2 (Homo sapiens)
